This passage reports IC50 results from ChEMBL document CHEMBL1141332, “Cytotoxic metabolites from an Indonesian sponge Lendenfeldia sp” (J Nat Prod, 2007).

Experiment [1] has as its system T47D. The experiment can be described thus: Inhibition of human T47D cells assessed as cell viability under normoxic condition after 48 hrs. The experiment is classed as functional, cell-based. The method in brief:
(§1)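 Neutral Red proliferation/viability assay on T47D or MDA-MB-231 cells kept in DMEM/F12 with 10% FCS at 37 °C under 5% CO2, with 48 h compound exposure. Read-out was OD540, and % inhibition = 1 − OD540(treated)/OD540(control). IC50 was derived from the concentration–response data.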

In experiment [2] the test system is MDA-MB-231. Nature of the experiment: Inhibition of human MDA-MB-231 cells assessed as cell viability under normoxic condition after 48 hrs. It counts as functional, cell-based. Conditions: MDA-MB-231, 48 h. The method in brief:
as §1

The subject of experiment [3] is MDA-MB-231. Nature of the experiment: Inhibition of human MDA-MB-231 cells assessed as cell viability under hypoxic condition after 48 hrs. It counts as functional, cell-based. Conditions: MDA-MB-231, 48 h. The method in brief: as §1
Experiment [4] addresses T1, Hypoxia inducible factors; HIF-1-alpha, HIF-2-alpha (Homo sapiens, UniProt Q16665+Q99814). Nature of the experiment: Inhibition of 1, 10-phenanthroline-induced HIF1 activity in human T47D cells by cell based reporter assay. A digest of the protocol:
(§2)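 T47D cells grown in DMEM/F12 with glutamine, 10% FCS and penicillin/streptomycin at 37 °C under 5% CO2, then transiently transfected with the pHRE-TK-Luc reporter. Compounds from DMSO stocks were tested at half-log concentrations for 16 h, with luciferase read-out. IC50 was taken from curve fits of triplicate experiments.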
In general terms: Reporter assays use an easily measured gene product as a stand-in for the process of interest.

The test system of experiment [5] is T47D. The experiment can be described thus: Cell viability of human T47D cells under hypoxic condition after 16 hrs. It counts as functional, cell-based.
In experiment [6] the target is T1, Hypoxia inducible factors; HIF-1-alpha, HIF-2-alpha. The experiment can be described thus: Inhibition of HIF1 activity in human T47D cells by cell based reporter assay. The method in brief: as §2
For experiment [7], the system named is T47D. The experiment can be described thus: Inhibition of human T47D cells assessed as cell viability under hypoxic condition after 48 hrs. The experiment is classed as functional, cell-based. The method in brief: as §1

Usually IC50 stands for the concentration at which inhibition is half-maximal. With `COc1ccc2c(O)c(O)ccc2c1-c1c(OC)ccc2c(O)c(O)ccc12`, the IC50 in experiment [1] came to 8.7 µM; in experiment [2] it was 6 µM; in experiment [3] it was 7 µM; in experiment [4] it was 5.1 µM; in experiment [5], 19 µM; in experiment [6], 4.3 µM. Besides, the IC50 in experiment [7] was 8.3 µM.
